Measurements: ChEMBL document CHEMBL4689842, “EUbOPEN Chemogenomics Library wave 1” (2021)

System: U2OS
Assay: Multiplex assay against U2OS
Assay type: toxicity, cell-based
Details: human
Summary of the method: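 Tubulin, mitochondrial-mass and membrane-permeability phenotypes are per cents of healthy-nucleus cells. Cells were gated by CellPathfinder machine learning into Hoechst high-intensity objects or normal cells, normal cells into healthy, pyknosed or fragmented nuclei, and pyknosed cells into mitotic or apoptotic. Before that, live cells stained at seeding with Hoechst33342, BioTracker Green Microtubule Cytoskeleton Dye, MitoTracker Red and Annexin V Alexa Fluor 680 were imaged on a CQ1 microscope at 37°C and 5% CO2 after compound addition.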

[1] = 12 h, 1 µM, compound concentration 1 uM, replicate 1
[2] = 12 h, 1 µM, compound concentration 1 uM, replicate 2
[3] = 12 h, 10 µM, compound concentration 10 uM, replicate 1
[4] = 12 h, 10 µM, compound concentration 10 uM, replicate 2
[5] = 24 h, 1 µM, compound concentration 1 uM, replicate 1
[6] = 24 h, 1 µM, compound concentration 1 uM, replicate 2
[7] = 24 h, 10 µM, compound concentration 10 uM, replicate 1
[8] = 24 h, 10 µM, compound concentration 10 uM, replicate 2
[9] = 48 h, 1 µM, compound concentration 1 uM, replicate 1
[10] = 48 h, 1 µM, compound concentration 1 uM, replicate 2
[11] = 48 h, 10 µM, compound concentration 10 uM, replicate 1
[12] = 48 h, 10 µM, compound concentration 10 uM, replicate 2

Cc1c[nH]c2nccc(Oc3c(F)cc(Nc4cc(Cl)nc(N)n4)cc3F)c12 [BAY-549]
Population Apoptotic (%) [1]: 47%
Population Fragmented Nuclei (%) [1]: 15%
Population Healthy Nuclei (%) [1]: 66%
Population Hoechst High Intensity Objects (%) [1]: 6%
Population Membrane Permeable-Phenotype (%) [1]: 15%
Population Mitochondria Different-Phenotype (%) [1]: 12%
Population Mitotic Cells (%) [1]: 52%
Population Normal (%) [1]: 93%
Population Pyknosed Nuclei (%) [1]: 18%
Population Tubulin-Different-Phenotype (%) [1]: 21%
Total Cell Count [1]: 200
Population Apoptotic (%) [2]: 44%
Population Fragmented Nuclei (%) [2]: 12%
Population Healthy Nuclei (%) [2]: 73%
Population Hoechst High Intensity Objects (%) [2]: 5%
Population Membrane Permeable-Phenotype (%) [2]: 4%
Population Mitochondria Different-Phenotype (%) [2]: 6%
Population Mitotic Cells (%) [2]: 55%
Population Normal (%) [2]: 94%
Population Pyknosed Nuclei (%) [2]: 14%
Population Tubulin-Different-Phenotype (%) [2]: 12%
Total Cell Count [2]: 68
Population Apoptotic (%) [3]: 48%
Population Fragmented Nuclei (%) [3]: 20%
Population Healthy Nuclei (%) [3]: 59%
Population Hoechst High Intensity Objects (%) [3]: 9%
Population Membrane Permeable-Phenotype (%) [3]: 12%
Population Mitochondria Different-Phenotype (%) [3]: 19%
Population Mitotic Cells (%) [3]: 52%
Population Normal (%) [3]: 90%
Population Pyknosed Nuclei (%) [3]: 20%
Population Tubulin-Different-Phenotype (%) [3]: 16%
Total Cell Count [3]: 136
Population Apoptotic (%) [4]: 40%
Population Fragmented Nuclei (%) [4]: 17%
Population Healthy Nuclei (%) [4]: 65%
Population Hoechst High Intensity Objects (%) [4]: 6%
Population Membrane Permeable-Phenotype (%) [4]: 7%
Population Mitochondria Different-Phenotype (%) [4]: 10%
Population Mitotic Cells (%) [4]: 60%
Population Normal (%) [4]: 93%
Population Pyknosed Nuclei (%) [4]: 17%
Population Tubulin-Different-Phenotype (%) [4]: 10%
Total Cell Count [4]: 62
Population Apoptotic (%) [5]: 37%
Population Fragmented Nuclei (%) [5]: 13%
Population Healthy Nuclei (%) [5]: 70%
Population Hoechst High Intensity Objects (%) [5]: 3%
Population Membrane Permeable-Phenotype (%) [5]: 9%
Population Mitochondria Different-Phenotype (%) [5]: 10%
Population Mitotic Cells (%) [5]: 62%
Population Normal (%) [5]: 96%
Population Pyknosed Nuclei (%) [5]: 16%
Population Tubulin-Different-Phenotype (%) [5]: 18%
Total Cell Count [5]: 226
Population Apoptotic (%) [6]: 46%
Population Fragmented Nuclei (%) [6]: 8%
Population Healthy Nuclei (%) [6]: 71%
Population Membrane Permeable-Phenotype (%) [6]: 5%
Population Mitochondria Different-Phenotype (%) [6]: 7%
Population Mitotic Cells (%) [6]: 53%
Population Pyknosed Nuclei (%) [6]: 20%
Total Cell Count [6]: 77
Population Apoptotic (%) [7]: 59%
Population Fragmented Nuclei (%) [7]: 25%
Population Healthy Nuclei (%) [7]: 53%
Population Hoechst High Intensity Objects (%) [7]: 8%
Population Membrane Permeable-Phenotype (%) [7]: 12%
Population Mitochondria Different-Phenotype (%) [7]: 19%
Population Mitotic Cells (%) [7]: 40%
Population Normal (%) [7]: 91%
Population Pyknosed Nuclei (%) [7]: 21%
Population Tubulin-Different-Phenotype (%) [7]: 16%
Total Cell Count [7]: 135
Population Apoptotic (%) [8]: 71%
Population Fragmented Nuclei (%) [8]: 12%
Population Healthy Nuclei (%) [8]: 62%
Population Hoechst High Intensity Objects (%) [8]: 5%
Population Membrane Permeable-Phenotype (%) [8]: 11%
Population Mitochondria Different-Phenotype (%) [8]: 20%
Population Mitotic Cells (%) [8]: 28%
Population Normal (%) [8]: 94%
Population Pyknosed Nuclei (%) [8]: 25%
Population Tubulin-Different-Phenotype (%) [8]: 20%
Total Cell Count [8]: 59
Population Apoptotic (%) [9]: 60%
Population Healthy Nuclei (%) [9]: 64%
Population Hoechst High Intensity Objects (%) [9]: 2%
Population Membrane Permeable-Phenotype (%) [9]: 8%
Population Mitochondria Different-Phenotype (%) [9]: 13%
Population Mitotic Cells (%) [9]: 39%
Population Normal (%) [9]: 97%
Population Pyknosed Nuclei (%) [9]: 19%
Population Tubulin-Different-Phenotype (%) [9]: 20%
Total Cell Count [9]: 302
Population Apoptotic (%) [10]: 66%
Population Fragmented Nuclei (%) [10]: 15%
Population Healthy Nuclei (%) [10]: 73%
Population Hoechst High Intensity Objects (%) [10]: 0%
Population Membrane Permeable-Phenotype (%) [10]: 11%
Population Mitochondria Different-Phenotype (%) [10]: 20%
Population Mitotic Cells (%) [10]: 33%
Population Normal (%) [10]: 99%
Population Pyknosed Nuclei (%) [10]: 11%
Population Tubulin-Different-Phenotype (%) [10]: 28%
Total Cell Count [10]: 106
Population Apoptotic (%) [11]: 60%
Population Fragmented Nuclei (%) [11]: 34%
Population Healthy Nuclei (%) [11]: 41%
Population Hoechst High Intensity Objects (%) [11]: 5%
Population Membrane Permeable-Phenotype (%) [11]: 17%
Population Mitochondria Different-Phenotype (%) [11]: 46%
Population Mitotic Cells (%) [11]: 40%
Population Normal (%) [11]: 94%
Population Pyknosed Nuclei (%) [11]: 24%
Population Tubulin-Different-Phenotype (%) [11]: 19%
Total Cell Count [11]: 132
Population Apoptotic (%) [12]: 76%
Population Fragmented Nuclei (%) [12]: 12%
Population Healthy Nuclei (%) [12]: 63%
Population Hoechst High Intensity Objects (%) [12]: 8%
Population Membrane Permeable-Phenotype (%) [12]: 25%
Population Mitochondria Different-Phenotype (%) [12]: 51%
Population Mitotic Cells (%) [12]: 23%
Population Normal (%) [12]: 91%
Population Pyknosed Nuclei (%) [12]: 23%
Population Tubulin-Different-Phenotype (%) [12]: 28%
Total Cell Count [12]: 60
